One series concerns the target Histamine H1 receptor (Homo sapiens, UniProt P35367). Nature of the series: In vitro binding affinity towards histamine H1 receptor expressed in CHO-K1 cells. In kind it is cell-based.
Series [1] concerns the target T1, Polyunsaturated fatty acid 5-lipoxygenase (Homo sapiens, UniProt P09917).
T1 sequence (P09917 whole entry): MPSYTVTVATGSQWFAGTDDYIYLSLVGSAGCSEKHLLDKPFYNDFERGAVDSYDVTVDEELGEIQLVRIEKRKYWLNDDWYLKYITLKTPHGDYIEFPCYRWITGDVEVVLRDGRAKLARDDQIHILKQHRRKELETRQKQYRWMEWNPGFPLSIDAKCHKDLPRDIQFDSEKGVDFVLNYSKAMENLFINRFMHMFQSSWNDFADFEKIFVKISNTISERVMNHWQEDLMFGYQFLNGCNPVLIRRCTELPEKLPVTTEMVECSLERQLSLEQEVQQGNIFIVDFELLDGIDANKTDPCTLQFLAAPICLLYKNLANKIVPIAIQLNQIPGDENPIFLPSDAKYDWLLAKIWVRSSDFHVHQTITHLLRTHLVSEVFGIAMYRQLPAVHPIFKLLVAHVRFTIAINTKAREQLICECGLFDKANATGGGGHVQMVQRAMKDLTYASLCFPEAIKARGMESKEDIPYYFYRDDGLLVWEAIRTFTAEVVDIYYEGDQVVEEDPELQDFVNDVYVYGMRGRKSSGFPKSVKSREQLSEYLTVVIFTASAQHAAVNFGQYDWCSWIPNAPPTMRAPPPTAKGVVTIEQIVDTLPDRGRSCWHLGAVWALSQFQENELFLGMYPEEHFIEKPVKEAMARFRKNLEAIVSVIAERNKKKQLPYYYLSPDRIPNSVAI
Nature of the series: In vitro inhibitory activity against 5-lipoxygenase in a human whole blood assay. In kind it is tissue-based.

The target in series [2] is T2, Polyunsaturated fatty acid 5-lipoxygenase (Rattus norvegicus, UniProt P12527).
T2 sequence (P12527 whole entry): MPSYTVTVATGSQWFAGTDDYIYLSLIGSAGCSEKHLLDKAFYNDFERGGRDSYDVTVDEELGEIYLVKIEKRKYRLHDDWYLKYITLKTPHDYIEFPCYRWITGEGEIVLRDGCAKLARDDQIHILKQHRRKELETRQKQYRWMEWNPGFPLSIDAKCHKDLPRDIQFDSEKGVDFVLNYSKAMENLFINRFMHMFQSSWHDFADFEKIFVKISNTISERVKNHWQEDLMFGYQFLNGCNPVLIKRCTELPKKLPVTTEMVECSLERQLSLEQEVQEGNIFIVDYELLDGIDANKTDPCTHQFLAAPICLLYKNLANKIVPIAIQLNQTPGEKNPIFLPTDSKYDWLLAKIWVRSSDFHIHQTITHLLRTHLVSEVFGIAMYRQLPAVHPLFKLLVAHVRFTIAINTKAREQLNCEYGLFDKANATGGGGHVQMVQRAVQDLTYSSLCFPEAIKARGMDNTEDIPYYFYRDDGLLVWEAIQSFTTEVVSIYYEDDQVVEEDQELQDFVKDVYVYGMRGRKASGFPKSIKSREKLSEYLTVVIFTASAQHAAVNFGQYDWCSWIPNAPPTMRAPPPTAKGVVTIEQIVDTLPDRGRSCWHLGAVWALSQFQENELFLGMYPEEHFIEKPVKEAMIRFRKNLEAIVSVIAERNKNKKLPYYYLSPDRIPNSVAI
Nature of the series: In vitro inhibitory activity against 5-lipoxygenase in an RBL-2H3 cell lysate. In kind it is cell-based.

The nature of series [3]: Permeability in Caco-2 cells of compound. Particulars: human. In kind it is ADME, cell-based. Summed up:
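Permeability measured across Caco-2 cells and reported as apparent permeability (Papp) in cm/sec.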
(In general: Passage across Caco-2 layers is used to estimate intestinal permeability.)

The species named for another series is Rattus norvegicus. Nature of the series: Intrinsic clearance of compound against NADPH-fortified rat liver microsomes. It counts as ADME, Microsome. Summed up:
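Compound incubated with NADPH-fortified rat liver microsomes to measure metabolic stability. Intrinsic clearance is reported as µL/min/mg protein.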

Chain of Histamine H1 receptor (P35367 whole entry): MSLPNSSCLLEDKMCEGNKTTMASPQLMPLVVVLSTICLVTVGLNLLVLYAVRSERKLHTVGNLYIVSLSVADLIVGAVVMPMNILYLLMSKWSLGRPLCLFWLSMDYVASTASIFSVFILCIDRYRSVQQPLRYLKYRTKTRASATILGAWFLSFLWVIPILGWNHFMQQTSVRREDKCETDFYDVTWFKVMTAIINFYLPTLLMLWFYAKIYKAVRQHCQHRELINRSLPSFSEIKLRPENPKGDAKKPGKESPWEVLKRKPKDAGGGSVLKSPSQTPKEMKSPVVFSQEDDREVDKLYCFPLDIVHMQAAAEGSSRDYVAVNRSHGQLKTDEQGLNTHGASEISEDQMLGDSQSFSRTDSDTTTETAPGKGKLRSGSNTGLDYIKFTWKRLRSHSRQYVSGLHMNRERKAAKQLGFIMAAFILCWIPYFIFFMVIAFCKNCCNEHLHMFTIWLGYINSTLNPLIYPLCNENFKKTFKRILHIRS

For `NC(=O)N(O)CCC#C[C@@H]1CC[C@@H](CN2CCN(C(c3ccc(F)cc3)c3ccc(F)cc3)CC2)O1`, at Histamine H1 receptor, the affinity corresponds to a Ki of 660 nM. Also, the IC50 in series [1] turned out to be 140 nM.
With `NC(=O)N(O)CCC#Cc1ccc(CN2CCN([C@H](c3ccccc3)c3ccc(Cl)cc3)CC2)o1`, the figures for the IC50 in series [2] and in series [1] were less than 200 nM and 420 nM, respectively. In addition, in series [3], the Permeability turned out to be 6 ×10⁻⁶ cm/s. For the same molecule, the Clint in the series filed under Rattus norvegicus is given as 33 ul min-1 (mg of protein)-1.
As to `NC(=O)N(O)CCC#C[C@@H]1CC[C@@H](CN2CCN([C@H](c3ccccc3)c3ccc(Cl)cc3)CC2)O1`, the Ki at Histamine H1 receptor worked out at 50 nM.
On to `NC(=O)N(O)CCC#C[C@@H]1CC[C@@H](COc2ccc(F)cc2)O1`, for which half-maximal inhibition in series [1] (IC50) required 117 nM.
Regarding `CC(C#Cc1ccc(CN2CCN([C@H](c3ccccc3)c3ccc(Cl)cc3)CC2)o1)N(O)C(N)=O` (some centres undefined), at Histamine H1 receptor, the affinity corresponds to a Ki of 190 nM. The same molecule registered an IC50 in series [1] of 3500 nM.
As for `NC(=O)N(O)CCC#Cc1ccc(CN2CCN(C(c3ccc(F)cc3)c3ccc(F)cc3)CC2)o1`, the results for the IC50 in series [2] and in series [1] were less than 200 nM and 170 nM, respectively.
On to `NC(=O)N(O)CCC#C[C@H]1CC[C@H](CN2CCN([C@H](c3ccccc3)c3ccc(Cl)cc3)CC2)O1`, for which the affinity on Histamine H1 receptor, expressed as Ki, was 180 nM. In series [1], the IC50 came out at 510 nM.

One may read the Ki as the equilibrium dissociation constant of an inhibitor or competing ligand from its target. Higher therefore signals lower affinity. Usually IC50 stands for the concentration needed to halve the response being measured.

These data come from ChEMBL document CHEMBL1147568, “5-lipoxygenase inhibitors with histamine H(1) receptor antagonist activity” (Bioorg Med Chem Lett, 2004).
